Reference: ChEMBL document CHEMBL4765334, “Chemical profiling of HIV-1 capsid-targeting antiviral PF74” (Eur J Med Chem, 2020)

Assays:
[1] = system: Human immunodeficiency virus 1; experiment: Binding affinity to covalently-crosslinked hexameric HIV1 capsid protein A14C/E45C/W184A/M185A mutant expressed in Escherichia coli BL21(DE3)RIL assessed as change in melting temperature at 20 uM incubated for 30 mins by thermal shift dye based fluorescence analysis
Outline: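 Thermal shift: 15 μM CA121 in 50 mM sodium phosphate pH 8.0 with Sypro Orange and compound at 20 μM final or DMSO control. Heated 25 to 95 °C at 0.2 °C/10 s; fluorescence Ex 475–500, Em 520–590 nm. ΔTm = Tm(compound) − T0(DMSO) for CA hexamer melting.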

[2] = system: Human immunodeficiency virus 1; experiment: Antiviral activity against HIV1 NL4-3 infected in human TZM-GFP cells assessed as number of GFP positive cells incubated for 48 hrs by imaging reader; assay type: functional, organism-based; conditions: Human immunodeficiency virus 1, NL4-3, TZM
Outline: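 TZM-GFP cells seeded 1 × 10^4/well and given increasing compound concentrations 24 h later; infected with HIV-1 NL4-3 (MOI = 1) after a further 24 h. Read-out after 48 h: GFP-positive cell counts (LTR-driven) versus DMSO controls. EC50 fitted as log(inhibitor) vs normalized response, variable slope, per experiment and averaged; mean ± SD, duplicates, at least two independent experiments.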

[3] = Metabolic stability at phase 1 in human liver microsomes assessed as half life at 1 uM by LC-MS/MS analysis; assay type: ADME, Microsome
[4] = Stability of the compound in mouse plasma assessed as half life incubated for 3 hrs by LC-MS/MS analysis; assay type: ADME, cell-free
[5] = Metabolic stability at phase 1 in mouse liver microsomes assessed as half life at 1 uM by LC-MS/MS analysis; assay type: ADME, Microsome; conditions: for t1/2: microsomes, 1 µM; for half-life at 1 µM: liver microsomes
[6] = system: TZM; experiment: Cytotoxicity against human TZM-GFP cells incubated for 72 hrs by XTT assay; assay type: cell-based; conditions: tzm, 72 h
Outline: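 TZM-GFP cells seeded at 1 × 10^4 per well and exposed continuously to increasing compound concentrations for 72 h. Viable cell number read by XTT proliferation kit. CC50 fitted as log(inhibitor) vs normalized response, variable slope, per independent assay and averaged. Run in duplicate, at least two independent experiments, reported as mean ± standard deviation.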

[7] = Stability of the compound in human plasma assessed as half life incubated for 3 hrs by LC-MS/MS analysis; assay type: ADME, cell-free

Row | Compound | ΔTm [1] [°C] | EC50 [2] [µM] | t1/2 [3] [min] | t1/2 [4] [min] | t1/2 [5] [min] | CC50 [6] [µM] | t1/2 [7] [min] | half-life at 1 µM [5] [min]
1 | COc1ccc(N(C)C(=O)[C@H](Cc2ccccc2)NC(=O)Cc2c(C)[nH]c3ccccc23)cc1 | 8.4 | 0.63 | 1 | > 360 | 0.7 | > 100 | > 360 | –
2 | CCn1cc(CC(=O)N[C@@H](Cc2ccccc2)C(=O)N(C)c2ccc(F)cc2)c2ccccc21 | 7.1 | 0.27 | 1.3 | > 360 | – | 18 | > 360 | 0.5
3 | Cc1c(CC(=O)N[C@@H](Cc2ccccc2)C(=O)N(C)c2ccccc2)c2ccccc2n1C(C)C | 7.8 | 0.28 | 0.6 | > 360 | – | 16 | > 360 | 0.5
4 | CCn1c(C)c(CC(=O)N[C@@H](Cc2ccccc2)C(=O)N(C)c2ccc(F)cc2)c2ccccc21 | 10.7 | 0.22 | 1 | > 360 | – | 19 | > 360 | 0.5
5 | CN(C(=O)[C@H](Cc1ccccc1)NC(=O)Cc1c[nH]c2ccccc12)c1ccc(F)cc1 | 3.3 | 1.8 | 1.3 | > 360 | – | > 100 | > 360 | 0.5
6 | Cc1ccc(N(C)C(=O)[C@H](Cc2ccccc2)NC(=O)Cc2c[nH]c3ccccc23)cc1 | 6.6 | 0.28 | 1.5 | > 360 | 0.6 | 66 | > 360 | –
7 | CCN(C(=O)[C@H](Cc1ccccc1)NC(=O)Cc1c(C)[nH]c2ccccc12)c1ccccc1 | 8.5 | 0.25 | 0.9 | > 360 | – | 82 | > 360 | 0.5
8 | Cc1ccc(N(C)C(=O)[C@H](Cc2ccccc2)NC(=O)Cc2c(C)[nH]c3ccccc23)cc1 | 9.1 | 0.31 | 0.9 | > 360 | – | 72 | > 360 | 0.5
9 | CC(C)n1cc(CC(=O)N[C@@H](Cc2ccccc2)C(=O)N(C)c2ccccc2)c2ccccc21 | 6 | 0.33 | 0.9 | > 360 | – | 21 | > 360 | 0.5
10 | CN(C(=O)[C@H](Cc1ccccc1)NC(=O)Cc1c[nH]c2ccccc12)c1cc(F)cc(F)c1 | 2.3 | 2.5 | 0.9 | > 360 | 0.6 | < 50 | > 360 | –
11 | Cc1[nH]c2ccccc2c1CC(=O)N[C@@H](Cc1ccccc1)C(=O)N(C)c1ccccc1 | 7.4 | 0.61 | – | – | – | – | > 360 | 0.6
12 | CN(C(=O)[C@H](Cc1ccccc1)NC(=O)Cc1c[nH]c2ccccc12)c1ccc(Cl)nc1 | 4.9 | 0.26 | 2.1 | > 360 | 0.7 | – | > 360 | –
13 | COc1ccc(N(C)C(=O)[C@H](Cc2ccccc2)NC(=O)Cc2c[nH]c3ccccc23)cc1 | 6.2 | 0.23 | 1.6 | > 360 | 0.6 | > 100 | > 360 | –
14 | Cc1c(CC(=O)N[C@@H](Cc2ccccc2)C(=O)N(C)c2ccc(F)cc2)c2ccccc2n1C(C)C | 7.5 | 0.32 | 0.6 | > 360 | – | 20 | > 360 | 0.5
15 | CCn1cc(CC(=O)N[C@@H](Cc2ccccc2)C(=O)N(C)c2ccccc2)c2ccccc21 | 6.7 | 0.31 | 0.9 | > 360 | – | 23 | > 360 | 0.5
16 | CN(C(=O)[C@H](NC(=O)Cc1c[nH]c2ccccc12)c1ccccc1)c1ccccc1 | 1.5 | > 20 | – | – | – | > 50 | – | –
17 | Cc1[nH]c2ccccc2c1CC(=O)N[C@@H](Cc1ccccc1)C(=O)N(C)c1ccc(F)cc1 | 7 | 0.67 | 1 | > 360 | – | > 50 | > 360 | 0.5
18 | Cc1[nH]c2ccccc2c1CC(=O)N[C@@H](Cc1ccccc1)C(=O)Nc1nc2ccccc2[nH]1 | -0.6 | 11 | – | – | – | 15 | – | –
19 | CCn1c(C)c(CC(=O)N[C@@H](Cc2ccccc2)C(=O)N(C)c2ccccc2)c2ccccc21 | 10.8 | 0.28 | 1 | > 360 | – | 21 | > 360 | 0.5
20 | CC(C)n1cc(CC(=O)N[C@@H](Cc2ccccc2)C(=O)N(C)c2ccc(Cl)cc2)c2ccccc21 | 7.1 | 0.32 | – | – | – | 10 | – | –
21 | CCn1cc(CC(=O)N[C@@H](Cc2ccccc2)C(=O)N(C)c2ccc(Cl)cc2)c2ccccc21 | 8.6 | 0.25 | – | – | – | 16 | – | –
22 | Cc1[nH]c2ccccc2c1CC(=O)N[C@@H](Cc1ccccc1)C(=O)Nc1cccnn1 | 0 | > 20 | – | – | – | > 100 | – | –
23 | Cc1cc(NC(=O)[C@H](Cc2ccccc2)NC(=O)Cc2c[nH]c3ccccc23)n[nH]1 | 0 | > 20 | – | – | – | > 100 | – | –
24 | CCn1cc(CC(=O)N[C@@H](Cc2ccccc2)C(=O)N(C)c2cccc(Cl)c2)c2ccccc21 | 5.8 | 2 | – | – | – | 20 | – | –
25 | Cc1[nH]c2ccccc2c1CC(=O)N[C@@H](Cc1ccccc1)C(=O)NCc1cccc2[nH]ccc12 | 0 | > 20 | – | – | – | 36 | – | –
26 | Cc1[nH]c2ccccc2c1CC(=O)N[C@@H](Cc1ccccc1)C(=O)Nc1ccc2ncsc2c1 | 1.4 | 10 | – | – | – | 49 | – | –
27 | CC(C)n1cc(CC(=O)N[C@@H](Cc2ccccc2)C(=O)N(C)c2ccc(F)cc2)c2ccccc21 | 6.5 | 0.37 | 0.9 | > 360 | – | 18 | > 360 | 0.5
28 | O=C(Cc1c[nH]c2ccccc12)N[C@@H](Cc1ccccc1)C(=O)Nc1cccc(-c2nnn[nH]2)c1 | -0.7 | > 20 | – | – | – | > 100 | – | –
29 | Cc1c(CC(=O)N[C@@H](Cc2ccccc2)C(=O)N(C)c2cccc(Cl)c2)c2ccccc2n1C(C)C | 5.5 | 0.36 | – | – | – | 14 | – | –
